This note sets out measurements from ChEMBL document CHEMBL4513216, “Probing the Open Global Health Chemical Diversity Library for Multistage-Active Starting Points for Next-Generation Antimalarials” (ACS Infect Dis, 2020).

This data set in a line: Toxicity liver stage against HepG2, at 10uM. The class given is cell-based. Also noted: test concentration 10 uM, cell line HepG2-A16-CD81EGFP. To be noted: human, HepG2-A16-CD81EGFP cells; read-out: INHIBITION
The method, boiled down: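 Uninfected HepG2-A16-CD81EGFP cells, 3 × 10^3 per well, 1536-well, plated on prespotted compound at 10 μM final, parasite-free screening media added to match infected plates; puromycin 10 μM positive, DMSO 0.5% negative; run in parallel with 48 h PbLuc assay at 37 °C, 5% CO2; viability by CellTiter-Glo luminescence, normalized to controls.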
Consider `O=C(C1CC1)N1C[C@@H](F)[C@@H](OCc2nc3ccccc3[nH]2)C1`, for which the cytotoxicity at 10 µM is -0.0342%. As to `c1ccc(-c2cc(CC3(NCc4ncc[nH]4)COC3)no2)cc1`, the cytotoxicity at 10 µM came to 2.05%. Consider `CS(=O)(=O)Nc1ccc([C@H]2OCC(=O)N[C@@H]2CO)cc1`, for which the cytotoxicity at 10 µM was -5.4%. As to `O=C1N(Cc2cccnc2)C[C@H]2CN(C3CCOCC3)CCN12`, the cytotoxicity at 10 µM was -9.7%.

`CC(=O)N1CCC(NC[C@H]2Cn3c(-c4ccccc4)cnc3CO2)CC1`: the cytotoxicity at 10 µM is -5.04%. As for `Nc1c(N2CCCC2)ncnc1N1CCOCC1`, the figure is 12.8%; as for `Cc1ccc(CN2CC(O)CN(C(=O)C3CC3)CC2=O)cc1` (stereo unspecified), -2.12%; as for `O=c1c(S(=O)(=O)N2CCCC2)cccn1Cc1c(F)cccc1Cl`, 0.814%. On to `CCOCC1CN(S(=O)(=O)C2CC2)Cc2ncn(CC3CC3)c21` (stereo unspecified), for which the cytotoxicity at 10 µM was 4.44%. Consider `Cc1cccc(CN2CC3(CCN(C(N)=O)CC3)OCC2=O)n1`, for which the cytotoxicity at 10 µM worked out at 2.17%. The figure for `Cc1nn(C)c2nc3c(c(C(=O)/N=c4\[nH]nc(C(C)C)s4)c12)CCC3` is -2.25%. The figure for `Cn1c(=O)[nH]c(=O)c2c1nc1n2CC(c2ccc(Cl)cc2)O1` (stereo unspecified) is -176%; for `CC(=O)N1N=C(c2ccccc2)OC1C(=O)NCCC1=CCCCC1` (stereo unspecified) it is 9.74%.

Take `Cc1ccc(F)c(-n2nnc(C(=O)O)c2-c2ccncc2)c1`: the cytotoxicity at 10 µM is -4.89%. The figure for `CCn1ccc(-c2nnc(SCC(=O)Nc3ccc(C)cc3)n2CC)n1` is 5.11%; for `CCOc1ccc(NC(C)=O)cc1S(=O)(=O)Nc1ccon1` it is -10.8%; for `CCn1cc(CN(C)S(=O)(=O)c2cnn(C)c2)cn1` it is 8.16%. The figure for `Cc1nc(CN(C)C(=O)CN(C)C)nc2c1CCC(=O)N2CCC(C)C` is -10.5%. The figure for `Cc1cc(C)n(CCNCc2cc(-c3ccccc3)c[nH]c2=O)n1` is -2.47%; for `CC(C)n1nccc1CN1Cc2nccn2CC1c1ccccc1` (stereo unspecified) it is 5.38%; for `Cc1nc(NCC2CCOCC2)cc(C2CCN2S(C)(=O)=O)n1` (stereo unspecified) it is 2.58%. In the case of `O=C(O)c1ccccc1CN1CCCC(Cc2ccn[nH]2)C1` (stereo unspecified), the cytotoxicity at 10 µM stood at 2.79%. For the compound `Cc1nc2c(c(NCCN3CCOCC3)n1)CCN(C)C2`, the cytotoxicity at 10 µM was determined as 4.09%. The figure for `Cc1cc(C)nc(C2CCCN2c2ccnc(C)n2)n1` (stereo unspecified) is -16.4%; for `Cc1nc[nH]c1CN1CCN(C2CCOCC2)CC(C(N)=O)C1` (stereo unspecified) it is -19.5%.

Consider `Cc1ccc(-n2c(SCC(=O)O)nnc2-c2cccc(C)c2)cc1`, for which the cytotoxicity at 10 µM was -2.05%.

As to `CC(=O)N1CCC(Cc2cnc(C(=O)N3CCCC3)cn2)C1` (stereo unspecified), the cytotoxicity at 10 µM is -23.6%. The figure for `O=S(=O)(N1CCCCC1)N1CCC(Oc2cnccn2)CC1` is -14.1%; for `CN(C)S(=O)(=O)N1CCN(Cc2ccnc(N3CCCC3)n2)CC1` it is -4.42%. In the case of `O=C(CN(Cc1cccs1)C1CCS(=O)(=O)C1)NCC1CCCCC1` (stereo unspecified), the cytotoxicity at 10 µM came to 0.611%. On to `Cc1cccc2nc(CN3CCC(Cn4ccnn4)CC3)cc(=O)n12`, for which the cytotoxicity at 10 µM is 2.62%.

Take `CCN(Cc1ccc(N(C)C)cc1)S(=O)(=O)c1cc(Br)ccc1OC`: the cytotoxicity at 10 µM amounted to 5.12%. Turning to `CCS(=O)(=O)NCC(=O)N(C1CC1)C1Cc2ccccc2C1`, the cytotoxicity at 10 µM was 4.25%.

In the case of `O=C(OCc1ccccc1)c1cccc(NC(=O)C2COCCO2)c1` (stereo unspecified), the cytotoxicity at 10 µM was -0.488%.

Take `Cc1cnc(C(=O)NCC(c2ccc(C)o2)N2CCOCC2)cn1` (stereo unspecified): the cytotoxicity at 10 µM was -7.2%. The figure for `CNC(=O)CCS(=O)(=O)Cc1coc(-c2ccc(F)cc2)n1` is -3%. `Cc1cn2nc(N3CCn4c(nnc4C(C)C)C3)sc2n1`: the cytotoxicity at 10 µM was 5.73%. As for `Cc1cc2c(o1)CC(C)(C)CC2NC(=O)CNC(=O)C1CC1` (stereo unspecified), the figure is 4.57%.

With `COCc1noc(-c2nn(-c3ccc(F)cc3)c3c2CCC3)n1`, the cytotoxicity at 10 µM was 2.87%.

Turning to `N#Cc1ccc(NCc2cccc(COC3CCOCC3)c2)nc1`, the cytotoxicity at 10 µM was determined as 32.4%. On to `c1cc(CN2CCSC3(CCCCC3)C2)no1`, for which the cytotoxicity at 10 µM was 0.807%.

For `CS(=O)(=O)c1nccn1CCOc1ccccc1F`, the cytotoxicity at 10 µM came to 4.05%. As to `CC(CO)N(C)C(=O)c1cn(-c2ccc(Br)cc2)cn1` (stereo unspecified), the cytotoxicity at 10 µM is -2.87%. Take `Cc1oc(C(=O)O)cc1S(=O)(=O)Nc1c(F)cccc1-n1cccn1`: the cytotoxicity at 10 µM is -3.45%. For the compound `COc1ccnc(N2CCN(C(=O)c3csc(C(C)C)n3)CC2)n1`, the cytotoxicity at 10 µM was -1.82%. For the compound `Cc1ccc(CC(=O)N2CCOC(c3nc(C(C)(C)C)n[nH]3)C2)cn1` (stereo unspecified), the cytotoxicity at 10 µM was -5.96%. As for `c1cncc(N2CCCn3nnc(CN4CCOCC4)c3C2)c1`, the cytotoxicity at 10 µM amounted to 2.46%. For the compound `CO[C@H]1CCN(S(=O)(=O)c2cccs2)[C@H]1Cc1ccncc1`, the cytotoxicity at 10 µM was -75%. As for `CN(C)C(=O)[C@H]1C[C@H]2OCC[C@H]2N(Cc2ccccn2)C1`, the figure is -75.5%; as for `CC(C)NC(=O)N1CCC2(CC(=O)N(c3cccc(F)c3)C2)C1` (stereo unspecified), 3.46%; as for `CC1=N[C@@]2(CC[C@@H]3CN(S(=O)(=O)N(C)C)C[C@@H]32)C(=O)N1CC(C)C`, 3.16%. Take `CC(C)N[C@@H]1CC[C@@H]1NC(=O)c1ccccc1OC(F)(F)C(F)F`: the cytotoxicity at 10 µM stood at 1.77%.

As to `CCC1CN(C(=O)c2ncccc2O)CCC(=O)N1Cc1ccccc1` (stereo unspecified), the cytotoxicity at 10 µM worked out at 3.2%. The figure for `O=C(CC(F)(F)F)N1CCCC(c2nccn2Cc2ccncc2)C1` (stereo unspecified) is 3.22%; for `N[C@@H]1CC[C@@H](Nc2nccc(CCC(F)(F)F)n2)C1` it is -3.73%. The figure for `CC(C)c1nccc(CN2CCCC(O)(CN(C)C)C2)n1` (stereo unspecified) is 2.89%. Take `COc1cccc(CC2CN(C(=O)c3ccnn3C)CCO2)c1` (stereo unspecified): the cytotoxicity at 10 µM worked out at 0.769%. Take `CCN(Cc1noc(C2CCC2)n1)C(=O)c1cnc2ccccc2c1`: the cytotoxicity at 10 µM was found to be 8.59%.

Regarding `COCCN1CCC(CNC(=O)Nc2ccc(F)c(Cl)c2)C1` (stereo unspecified), the cytotoxicity at 10 µM is 2.59%.

`CN(Cc1cccc(O)c1)C(=O)c1ccc(CCC(C)(C)O)cc1`: the cytotoxicity at 10 µM was 3.58%. `Cc1nc(CN(C)C(=O)C2CC(=O)N(c3cccc(O)c3)C2)cs1` (stereo unspecified): the cytotoxicity at 10 µM was -0.968%. With `O[C@@]1(CNCCCOc2cccnc2)CCCN2CCCC[C@@H]21`, the cytotoxicity at 10 µM is 3.42%.

Regarding `Cc1cc(C)c(C#N)c(NCCSc2nncn2C)n1`, the cytotoxicity at 10 µM is -1.01%. On to `CN1C[C@@H](NC(=O)C(C)(C)C)C[C@H]1C(=O)NCc1ncc[nH]1`, for which the cytotoxicity at 10 µM was found to be 0.452%. As for `CC(C)(C)N1CC(C(=O)NCc2nc(C3CCCCC3)no2)CC1=O` (stereo unspecified), the figure is 1.08%. Regarding `CCN1CCC(N2CCN(C)C3(CCC(=O)N(CCOC)CC3)C2)CC1` (stereo unspecified), the cytotoxicity at 10 µM is -0.724%.

With `CSc1ccc(C(=O)N2CCCC(Nc3ccc(F)cc3)C2)cc1` (stereo unspecified), the cytotoxicity at 10 µM was -11.4%. Regarding `Cc1c(C(=O)N(C)C)cccc1N(C)S(C)(=O)=O`, the cytotoxicity at 10 µM is 8.19%. `CC(C)CN1CCCn2nc(CNC(=O)CCCc3cn[nH]c3)cc2C1`: the cytotoxicity at 10 µM was -6.36%.

In the case of `CCCOCCN1CCC2(CC1)CC(c1ccccc1)C(=O)N2C` (stereo unspecified), the cytotoxicity at 10 µM was found to be 38.1%. As to `COCc1c(C(=O)NC2CCCC2)nnn1-c1ccc(C)cc1`, the cytotoxicity at 10 µM amounted to 5.97%. Turning to `CC(C(=O)NC1CC1)N1CCN(Cc2ccn(C)c(=O)c2)CC1` (stereo unspecified), the cytotoxicity at 10 µM was -5.57%. As for `Cc1cc(C)cc(C(=O)Nc2cn[nH]c2)c1`, the figure is -6.57%.

Regarding `COc1c(CNCc2ccc(N3CCCC3)nc2)c(C(C)C)nn1C`, the cytotoxicity at 10 µM was -11.5%.

As for `Cc1nc(C)n(CC2CCCN2Cc2nc(-c3ccoc3)no2)n1` (stereo unspecified), the cytotoxicity at 10 µM is -8.48%. The figure for `Cc1ncccc1CNCC1CCCN1c1cccnn1` (stereo unspecified) is -14.2%; for `Cc1cc(F)ccc1CNCc1cccc(C(=O)N2CCCC2)c1` it is -10.8%; for `Cc1noc(C2CCN(C(=O)c3cc(Br)ccc3F)CC2)n1` it is -6.14%.

For `CN(Cc1ccco1)C(=O)CN1CCCCC1Cn1cncn1` (stereo unspecified), the cytotoxicity at 10 µM is 3.61%.

On to `COC(=O)N1CCCN(C(=O)c2cccc3cccnc23)CC1`, for which the cytotoxicity at 10 µM is 8.33%. In the case of `CC1CN(CC(=O)N2CCCC2)CCN1c1ccc2nncn2n1` (stereo unspecified), the cytotoxicity at 10 µM is -5.46%. Take `COc1ccccc1CC(=O)NS(=O)(=O)c1cncc(Br)c1`: the cytotoxicity at 10 µM is -12.7%.

Take `COc1cccc(C(=O)N2CCCCC2CNC(N)=O)c1` (stereo unspecified): the cytotoxicity at 10 µM was -7.03%. As for `CCOc1ccc(C#N)cc1NCC(=O)Nc1cc(C)no1`, the figure is -6.67%; as for `O=C(CN1CCCC(Cn2cncn2)C1)NCCOc1ccccc1` (stereo unspecified), 5.61%; as for `CC(C)c1nc(CCNC(=O)NCc2ccnc(N(C)C)c2)cs1`, -4.69%. The figure for `CCc1nc(C2CCCN(C(=O)c3ccc(OC(C)C)nc3)C2)no1` (stereo unspecified) is 3.25%; for `CNC(=O)CN1CCC(NC(=O)N(C)Cc2cc(C)on2)CC1` it is -0.626%; for `c1ccc(CNc2cc(C3CCCNC3)ccn2)nc1` (stereo unspecified) it is -0.565%. For `Cc1c(NC(=O)CN2CCN(C3CCCC3)C(=O)C2)cnn1C`, the cytotoxicity at 10 µM worked out at 5.25%. As for `O=C(c1ccoc1)N1CCC(NCc2ccccc2Cl)CC1`, the cytotoxicity at 10 µM is 3.95%. As for `O=C(CC1CC2(CCN(CC3CC3)CC2)Oc2ccccc21)NC1CC1` (stereo unspecified), the figure is 8.5%; as for `CNC(=O)CN1CCC12CCN(C(=O)Cc1ccccc1)C2` (stereo unspecified), -75.4%. The figure for `CN1CCCc2c1nc1c(c2N)CCCC1` is 11.2%; for `COCCNC(=O)C1CN(Cc2cccc(C)n2)Cc2ccnn2C1` (stereo unspecified) it is -79.2%. The figure for `CCC=C(C)C(=O)N1CSCC1C(=O)NC1=NCCS1` (stereo unspecified) is 11.8%.
